Calls of active or inactive are those of the source. The calls are words filed in the database; no cut-off is given here.
Legend:
Homo sapiens = species on record: Homo sapiens; test: Antiplatelet activity in human platelet-rich plasma assessed as inhibition of ADP-induced platelet aggregation by aggregometry; format: functional
Outline: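 Human PRP from healthy donors free of aspirin/NSAIDs for at least two weeks, drawn into ACD; PRP spun at 300 g for 10 min, PPP at 2000 g. Compound in 0.5% DMSO preincubated 2 min at 37 °C with stirring (900 rpm). Aggregation induced by 10 μM ADP (final) and followed optically for 5 min.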

Rattus norvegicus = test: Antithrombotic activity in anesthetized Wistar rat model of FeCL3-induced carotid artery thrombosis assessed as reduction in thrombus weight at 10 mg/kg, po administered as single dose measured at 1.5 hrs post dose; format: functional, organism-based
Outline: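 Compounds in 0.5% CMC-Na given to Wistar rats as a single oral gavage dose (10 mL/kg). Rats anesthetized with 2% pentobarbital i.p. at 50 mg/kg and kept on a heating pad. At 1.5 h post-dose, filter paper soaked in 20% FeCl3 applied to the isolated left carotid artery for 10 min; thrombus weight recorded. Mean ± SEM, n = 10.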

[1] = Metabolic stability in rat liver microsomes assessed as half life at […] measured up to 60 mins in presence of NADPH regeneration system by LC-MS/MS analysis; format: ADME, Microsome
[2] = Metabolic stability in dog liver microsomes assessed as half life at […] measured up to 60 mins in presence of NADPH regeneration system by LC-MS/MS analysis; format: ADME, Canis lupus familiaris, Microsome
[3] = Metabolic stability in human liver microsomes assessed as half life at […] measured up to 60 mins in presence of NADPH regeneration system by LC-MS/MS analysis; format: ADME, Microsome
[4] = Cmax in Sprague-Dawley rat at 5 mg/kg,po measured up to 24 hrs by LC-MS/MS analysis; format: ADME, organism-based; design: time < 24 hrs, dose 5 mg/kg, route po; settings: in vivo
[5] = Half life in Sprague-Dawley rat at 5 mg/kg,po measured up to 24 hrs by LC-MS/MS analysis; format: ADME, organism-based; settings: in vivo
[6] = Tmax in Sprague-Dawley rat at 5 mg/kg,po measured up to 24 hrs by LC-MS/MS analysis; format: ADME, organism-based; settings: in vivo
[7] = AUC (0 to infinity) in Sprague-Dawley rat at 5 mg/kg,po measured up to 24 hrs by LC-MS/MS analysis; format: ADME, organism-based; design: time < 24 hrs, dose 5 mg/kg, route po; settings: in vivo
[8] = MRT in Sprague-Dawley rat at 5 mg/kg,po measured up to 24 hrs by LC-MS/MS analysis; format: ADME, organism-based; settings: in vivo
[9] = Metabolic stability in rat liver microsomes assessed as intrinsic clearance at 0.1 µM measured up to 60 mins in presence of NADPH regeneration system by LC-MS/MS analysis; settings: 1 h
[10] = Metabolic stability in dog liver microsomes assessed as intrinsic clearance at 0.1 µM measured up to 60 mins in presence of NADPH regeneration system by LC-MS/MS analysis; settings: 1 h
[11] = Metabolic stability in human liver microsomes assessed as intrinsic clearance at 0.1 µM measured up to 60 mins in presence of NADPH regeneration system by LC-MS/MS analysis; settings: 1 h
Cytochrome P450 1A2 = target: T1, Cytochrome P450 1A2 (Homo sapiens, UniProt P05177); test: Inhibition of CYP1A2 in human liver microsomes using phenacetin as substrate preincubated for 10 mins followed by NADPH addition and measured after 15 mins by LC-MS/MS analysis
T1 sequence (P05177 whole entry): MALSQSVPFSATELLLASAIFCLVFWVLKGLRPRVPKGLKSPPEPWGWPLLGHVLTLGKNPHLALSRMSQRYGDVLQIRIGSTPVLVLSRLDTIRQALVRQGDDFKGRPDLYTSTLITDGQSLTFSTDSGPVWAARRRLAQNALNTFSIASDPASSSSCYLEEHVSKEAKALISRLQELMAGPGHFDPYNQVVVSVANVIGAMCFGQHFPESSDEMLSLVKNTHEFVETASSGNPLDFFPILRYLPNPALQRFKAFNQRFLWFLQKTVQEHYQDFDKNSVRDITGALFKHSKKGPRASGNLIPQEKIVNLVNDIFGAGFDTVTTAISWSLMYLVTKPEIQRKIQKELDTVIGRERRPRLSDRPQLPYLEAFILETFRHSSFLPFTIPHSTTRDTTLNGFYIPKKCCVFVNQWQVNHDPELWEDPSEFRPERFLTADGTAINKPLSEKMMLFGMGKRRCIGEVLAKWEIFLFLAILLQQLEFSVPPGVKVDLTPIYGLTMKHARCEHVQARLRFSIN

Cytochrome P450 2C9 = Cytochrome P450 2C9 (Homo sapiens, UniProt P11712); test: Inhibition of CYP2C9 in human liver microsomes using tolbutamide as substrate preincubated for 10 mins followed by NADPH addition and measured after 15 mins by LC-MS/MS analysis
Cytochrome P450 2C9, sequence (P11712 whole entry): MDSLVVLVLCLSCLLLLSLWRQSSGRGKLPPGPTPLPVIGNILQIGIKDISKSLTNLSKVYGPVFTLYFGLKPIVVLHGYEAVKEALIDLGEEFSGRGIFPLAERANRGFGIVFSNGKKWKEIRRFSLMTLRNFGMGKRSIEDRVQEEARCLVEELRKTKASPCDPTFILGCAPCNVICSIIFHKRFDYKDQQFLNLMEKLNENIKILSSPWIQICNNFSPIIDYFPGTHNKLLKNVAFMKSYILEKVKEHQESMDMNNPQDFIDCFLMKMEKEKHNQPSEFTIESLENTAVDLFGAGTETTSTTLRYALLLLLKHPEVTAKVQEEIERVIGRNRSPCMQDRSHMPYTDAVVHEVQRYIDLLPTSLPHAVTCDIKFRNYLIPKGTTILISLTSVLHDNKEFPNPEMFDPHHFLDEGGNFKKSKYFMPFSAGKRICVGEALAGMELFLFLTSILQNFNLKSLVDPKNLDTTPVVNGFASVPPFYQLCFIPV

Cytochrome P450 2C19 = Cytochrome P450 2C19 (Homo sapiens, UniProt P33261); test: Inhibition of CYP2C19 in human liver microsomes using S-mephenytoin as substrate preincubated for 10 mins followed by NADPH addition and measured after 15 mins by LC-MS/MS analysis
Cytochrome P450 2C19, sequence (P33261 whole entry): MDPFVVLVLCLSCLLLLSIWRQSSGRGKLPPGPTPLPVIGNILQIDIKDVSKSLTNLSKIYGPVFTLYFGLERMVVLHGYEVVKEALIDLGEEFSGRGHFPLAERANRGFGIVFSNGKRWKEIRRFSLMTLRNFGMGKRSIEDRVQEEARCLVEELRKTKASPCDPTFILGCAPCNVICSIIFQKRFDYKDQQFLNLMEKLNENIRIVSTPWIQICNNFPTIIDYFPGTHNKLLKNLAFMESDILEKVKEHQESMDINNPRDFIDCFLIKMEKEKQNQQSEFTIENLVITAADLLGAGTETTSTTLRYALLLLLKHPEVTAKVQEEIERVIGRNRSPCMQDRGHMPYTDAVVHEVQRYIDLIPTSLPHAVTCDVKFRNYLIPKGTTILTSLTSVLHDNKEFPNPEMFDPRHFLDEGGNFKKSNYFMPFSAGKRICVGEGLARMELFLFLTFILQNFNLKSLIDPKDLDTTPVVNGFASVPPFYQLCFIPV

Cytochrome P450 2D6 = Cytochrome P450 2D6 (Homo sapiens, UniProt P10635); test: Inhibition of CYP2D6 in human liver microsomes using dextromethorphan as substrate preincubated for 10 mins followed by NADPH addition and measured after 15 mins by LC-MS/MS analysis
Cytochrome P450 2D6, sequence (P10635 whole entry): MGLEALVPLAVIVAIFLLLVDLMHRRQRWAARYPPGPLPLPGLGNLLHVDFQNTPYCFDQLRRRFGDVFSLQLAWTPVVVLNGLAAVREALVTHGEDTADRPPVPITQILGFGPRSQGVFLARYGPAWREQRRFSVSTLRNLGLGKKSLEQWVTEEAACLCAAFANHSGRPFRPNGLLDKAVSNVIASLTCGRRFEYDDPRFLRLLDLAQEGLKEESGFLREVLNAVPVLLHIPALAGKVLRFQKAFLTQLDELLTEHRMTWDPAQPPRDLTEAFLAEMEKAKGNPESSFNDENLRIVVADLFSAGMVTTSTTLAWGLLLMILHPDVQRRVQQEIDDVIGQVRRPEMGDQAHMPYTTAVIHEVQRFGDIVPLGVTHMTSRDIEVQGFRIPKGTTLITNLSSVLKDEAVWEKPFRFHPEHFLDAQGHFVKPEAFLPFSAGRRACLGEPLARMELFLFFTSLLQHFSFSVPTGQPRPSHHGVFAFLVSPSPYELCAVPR

Cytochrome P450 3A4 [12] = target: T2, Cytochrome P450 3A4 (Homo sapiens, UniProt P08684); test: Inhibition of CYP3A4 in human liver microsomes using Midazolam as substrate preincubated for 10 mins followed by NADPH addition and measured after 15 mins by LC-MS/MS analysis
T2 sequence (P08684 whole entry): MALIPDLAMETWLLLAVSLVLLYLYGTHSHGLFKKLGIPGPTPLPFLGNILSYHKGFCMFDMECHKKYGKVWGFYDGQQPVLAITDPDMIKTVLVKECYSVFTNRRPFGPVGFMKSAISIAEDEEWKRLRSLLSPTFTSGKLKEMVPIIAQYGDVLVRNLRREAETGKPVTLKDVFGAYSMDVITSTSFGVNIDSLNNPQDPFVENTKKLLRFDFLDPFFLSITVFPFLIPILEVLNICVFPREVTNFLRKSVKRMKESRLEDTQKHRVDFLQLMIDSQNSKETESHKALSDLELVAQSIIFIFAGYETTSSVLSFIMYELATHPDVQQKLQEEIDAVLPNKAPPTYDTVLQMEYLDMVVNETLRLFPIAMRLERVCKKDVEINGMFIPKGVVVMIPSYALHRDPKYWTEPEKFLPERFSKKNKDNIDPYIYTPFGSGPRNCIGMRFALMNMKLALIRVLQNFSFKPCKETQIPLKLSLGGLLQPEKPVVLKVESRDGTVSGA

Cytochrome P450 3A4 [13] = target: T2, Cytochrome P450 3A4; test: Inhibition of CYP3A4 in human liver microsomes using testosterone as substrate preincubated for 10 mins followed by NADPH addition and measured after 15 mins by LC-MS/MS analysis

## N#Cc1cc2c(nc1N1CCC(C(=O)NS(=O)(=O)Cc3ccc(Cl)cc3)CC1)COC2=O
Homo sapiens
  IC50: 4.42 µM

## N#Cc1cc2c(nc1N1CCC(C(=O)NS(=O)(=O)Cc3ccccc3)CC1)CCC(F)C2=O (centres undefined)
Homo sapiens
  IC50: 255 µM

## N#Cc1cc2c(nc1N1CCC(C(=O)NS(=O)(=O)Cc3ccccc3)CC1)COC2=O
Rattus norvegicus
  Activity: Active
Homo sapiens
  IC50: 2.35 µM
[1]
  half-life: 2.42 h
[2]
  half-life: 1.93 h
[3]
  half-life: 1.35 h
[4]
  Cmax: 271 ng/mL
[5]
  half-life: 1.7 h
[6]
  Tmax: 0.25 h
[7]
  AUC(0-inf): 384 ng·h/mL
[8]
  MRT: 1.91 h
[9]
  intrinsic clearance: 14.5 mL/min/g
[10]
  intrinsic clearance: 18.2 mL/min/g
[11]
  intrinsic clearance: 25.8 mL/min/g

## N#Cc1cc2c(nc1N1CCC(F)(C(=O)NS(=O)(=O)Cc3ccccc3)CC1)COC2=O
Homo sapiens
  IC50: 1.21 µM
[4]
  Cmax: 149 ng/mL
[5]
  half-life: 2.52 h
[6]
  Tmax: 0.25 h
[7]
  AUC(0-inf): 291 ng·h/mL
[8]
  MRT: 3.83 h

## CC1(C(=O)NS(=O)(=O)Cc2ccc(F)cc2F)CCN(c2nc3c(cc2C#N)C(=O)OC3)CC1
Homo sapiens
  IC50: 8.76 µM

## N#Cc1cc2c(nc1N1CCC(C(=O)NS(=O)(=O)Cc3ccccc3)C1)COC2=O (centres undefined)
Homo sapiens
  IC50: > 300 µM

## N#Cc1cc2c(nc1N1CCC(C(=O)NS(=O)(=O)Cc3ccccc3)CC1)CCC(Cl)C2=O (centres undefined)
Homo sapiens
  IC50: > 300 µM

## CC1OC(=O)c2cc(C#N)c(N3CC(C(=O)NS(=O)(=O)Cc4ccccc4)C3)nc21 (centres undefined)
Homo sapiens
  IC50: > 300 µM

## N#Cc1cc2c(nc1N1CCC(C(=O)NS(=O)(=O)Cc3cccc(F)c3)CC1)COC2=O
Homo sapiens
  IC50: 70.5 µM

## N#Cc1ccc(CS(=O)(=O)NC(=O)C2CCN(c3nc4c(cc3C#N)C(=O)OC4)CC2)cc1
Homo sapiens
  IC50: 8.9 µM

## CC1OC(=O)c2cc(C#N)c(N3CCC(C(=O)NS(=O)(=O)Cc4ccccc4)CC3)nc21 (centres undefined)
Homo sapiens
  IC50: > 300 µM

## N#Cc1cc2c(nc1N1CC(C(=O)NS(=O)(=O)Cc3ccccc3)C1)COC2=O
Homo sapiens
  IC50: > 300 µM

## CC1OC(=O)c2cc(C#N)c(N3CCC(C(=O)NS(=O)(=O)Cc4ccccc4)C3)nc21 (centres undefined)
Homo sapiens
  IC50: > 300 µM

## CC(c1ccccc1)S(=O)(=O)NC(=O)C1(F)CCN(c2nc3c(cc2C#N)C(=O)OC3)CC1 (centres undefined)
Homo sapiens
  IC50: 9.95 µM

## N#Cc1cc2c(nc1N1CCC(C(=O)NS(=O)(=O)Cc3ccccc3)CC1)CNC2=O
Homo sapiens
  IC50: > 300 µM

## N#Cc1cc2c(nc1N1CCC(C(=O)NS(=O)(=O)Cc3ccc(F)cc3F)CC1)COC2=O
Homo sapiens
  IC50: 5.2 µM

## N#Cc1cc2c(nc1N1CCC(C(=O)NS(=O)(=O)Cc3ccccc3)CC1)CCCC2=O
Homo sapiens
  IC50: 117 µM

## N#Cc1cc2c(nc1N1CC(C(=O)NS(=O)(=O)c3ccc(Cl)s3)C1)COC2=O
Homo sapiens
  IC50: 193 µM

## N#Cc1cc2c(nc1N1CCC(C(=O)NS(=O)(=O)C3(c4ccccc4)CC3)CC1)COC2=O
Homo sapiens
  IC50: 4.1 µM

## CC1(C(=O)NS(=O)(=O)Cc2ccc(Cl)cc2)CCN(c2nc3c(cc2C#N)C(=O)OC3)CC1
Homo sapiens
  IC50: 3.01 µM
[4]
  Cmax: 877 ng/mL
[5]
  half-life: 1.9 h
[6]
  Tmax: 0.25 h
[7]
  AUC(0-inf): 1350 ng·h/mL
[8]
  MRT: 2.58 h

## N#Cc1cc2c(nc1N1CCC(C(=O)NS(=O)(=O)Cc3cc(Cl)cc(Cl)c3)CC1)COC2=O
Homo sapiens
  IC50: 30.5 µM

## N#Cc1cc2c(nc1N1CCC(C(=O)NS(=O)(=O)Cc3ccccc3)CC1)CCOC2=O
Homo sapiens
  IC50: > 300 µM

## CC(c1ccccc1)S(=O)(=O)NC(=O)C1CCN(c2nc3c(cc2C#N)C(=O)OC3)CC1 (centres undefined)
Homo sapiens
  IC50: 4.16 µM

## N#Cc1cc2c(nc1N1CCC(C(=O)NS(=O)(=O)Cc3ccccc3F)CC1)COC2=O
Homo sapiens
  IC50: 23.7 µM

## N#Cc1cc2c(nc1N1CCC(C(=O)NS(=O)(=O)Cc3ccc(F)cc3)CC1)COC2=O
Homo sapiens
  IC50: 3.5 µM

## Cc1ccc(CS(=O)(=O)NC(=O)C2(F)CCN(c3nc4c(cc3C#N)C(=O)OC4)CC2)cc1
Homo sapiens
  IC50: 32.8 µM

## CN1Cc2nc(N3CCC(C(=O)NS(=O)(=O)Cc4ccccc4)CC3)c(C#N)cc2C1=O
Homo sapiens
  IC50: > 300 µM

## Cc1ccc(CS(=O)(=O)NC(=O)C2CCN(c3nc4c(cc3C#N)C(=O)OC4)CC2)cc1
Homo sapiens
  IC50: 4.28 µM

## N#Cc1cc2c(nc1N1CCC(C(=O)NS(=O)(=O)c3ccc(Cl)s3)CC1)COC2=O
Homo sapiens
  IC50: 4.47 µM
[1]
  half-life: 2.53 h
[2]
  half-life: 2.85 h
[3]
  half-life: 1.32 h
[4]
  Cmax: 225 ng/mL
[5]
  half-life: 2.4 h
[6]
  Tmax: 0.25 h
[7]
  AUC(0-inf): 417 ng·h/mL
[8]
  MRT: 2.31 h
Cytochrome P450 1A2
  IC50: > 50 µM
Cytochrome P450 2C9
  IC50: > 50 µM
Cytochrome P450 2C19
  IC50: 28.5 µM
Cytochrome P450 2D6
  IC50: > 50 µM
Cytochrome P450 3A4 [12]
  IC50: > 50 µM
Cytochrome P450 3A4 [13]
  IC50: > 50 µM
[9]
  intrinsic clearance: 13.8 mL/min/g
[10]
  intrinsic clearance: 12.3 mL/min/g
[11]
  intrinsic clearance: 26.6 mL/min/g

## CC1(C(=O)NS(=O)(=O)Cc2ccc(F)cc2)CCN(c2nc3c(cc2C#N)C(=O)OC3)CC1
Homo sapiens
  IC50: 35.4 µM

## N#Cc1cc2c(nc1N1CCC(F)(C(=O)NS(=O)(=O)c3ccc(Cl)s3)CC1)COC2=O
Homo sapiens
  IC50: 37.1 µM

## CC1OC(=O)c2cc(C#N)c(N3CCC(C(=O)NS(=O)(=O)c4ccc(Cl)s4)CC3)nc21 (centres undefined)
Homo sapiens
  IC50: > 300 µM

## CC1(C(=O)NS(=O)(=O)Cc2ccccc2)CCN(c2nc3c(cc2C#N)C(=O)OC3)CC1
Homo sapiens
  IC50: 6.68 µM

## N#Cc1cc2c(nc1N1CCC(C(=O)NS(=O)(=O)Cc3ccc(C(F)(F)F)cc3)CC1)COC2=O
Homo sapiens
  IC50: 15.9 µM

## N#Cc1cc2c(nc1N1CCC(F)(C(=O)NS(=O)(=O)Cc3ccc(Cl)cc3)CC1)COC2=O
Homo sapiens
  IC50: 37.2 µM
